Consider 24 compounds from ChEMBL document CHEMBL3588765, “Synthesis and molecular docking of 1,2,3-triazole-based sulfonamides as aromatase inhibitors” (Bioorg Med Chem, 2015).

SMILES strings stand for the structures. Converted amounts (≈) assume the structure as drawn.

In data set [1] the target is T1, Aromatase (Homo sapiens, UniProt P11511).
T1 sequence (P11511 whole entry): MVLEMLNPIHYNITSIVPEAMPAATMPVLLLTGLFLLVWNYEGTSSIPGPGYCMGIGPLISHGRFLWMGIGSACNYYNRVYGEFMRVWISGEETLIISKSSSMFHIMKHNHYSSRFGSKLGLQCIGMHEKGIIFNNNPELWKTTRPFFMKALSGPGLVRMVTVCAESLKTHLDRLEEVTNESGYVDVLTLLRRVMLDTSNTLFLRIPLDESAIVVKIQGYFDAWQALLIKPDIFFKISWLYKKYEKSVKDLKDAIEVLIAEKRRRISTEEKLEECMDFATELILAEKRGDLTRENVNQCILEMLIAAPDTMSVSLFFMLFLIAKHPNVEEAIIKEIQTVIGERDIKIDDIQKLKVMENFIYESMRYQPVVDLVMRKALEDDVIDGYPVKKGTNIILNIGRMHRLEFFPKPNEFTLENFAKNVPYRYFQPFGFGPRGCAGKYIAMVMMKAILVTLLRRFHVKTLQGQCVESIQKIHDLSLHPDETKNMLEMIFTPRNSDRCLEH
Description: Inhibition of CYP19 (unknown origin) using O-benzyl fluorescein benzyl ester substrate preincubated for 10 mins by fluorimetric analysis relative to control. An outline of the steps: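 CYP19 was assayed with dibenzylfluorescein (DBF) as substrate. DBF is dealkylated by the enzyme and hydrolysed to fluorescein. Cofactor mix was 50 mM phosphate buffer pH 7.4 with an NADPH-generating system (NADP⁺, glucose-6-phosphate, MgCl₂, glucose-6-phosphate dehydrogenase). This mix was preincubated 10 min at 37 °C. Enzyme/substrate mixture (16 pmol/mL CYP19 stock, 0.2 mM DBF stock) and test sample were then added.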

Data set [2] concerns Vero. Briefly: Cytotoxicity against african green monkey Vero cells after 4 days by green fluorescent protein detection method. In kind it is cell-based. The note with it: Chlorocebus sabaeus, 96 h.
Data set [3] in a line: Selectivity index, ratio of IC50 for african green monkey Vero cells to IC50 for CYP19 (unknown origin). An outline of the steps: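 Selectivity index was calculated as the IC₅₀ in GFP-Vero cells (4-day fluorescence assay) divided by the IC₅₀ in the DBF-based CYP19 fluorescence assay.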
Data set [4] can be described thus: Solubility of the compound in phosphate buffer at pH 7.4 medium. In kind it is physicochemical.

What is called IC50 is the point on the concentration scale where inhibition reaches its midpoint. For `COc1cc2c(cc1OC)CN(S(=O)(=O)c1ccc(-n3cc(COc4ccccc4C)nn3)cc1)CC2`, the concentration for half-maximal inhibition (IC50) was more than 12.5 µM in data set [1] and more than 50 µg/mL in data set [2].

`COC(=O)c1ccccc1OCc1cn(-c2ccc(S(=O)(=O)N3CCc4cc(OC)c(OC)cc4C3)cc2)nn1` returned an IC50 in data set [1] of more than 12.5 µM.

In the case of `O=S(=O)(NCCc1ccccc1)c1ccc(-n2cc(COc3cccc4ccccc34)nn2)cc1`, the IC50 in data set [1] was 3.4 µM; in data set [2], more than 50 µg/mL. In addition, in data set [3], the “Ratio IC50” value is recorded as more than 30.35.

As to `O=S(=O)(NCCc1ccccc1)c1ccc(-n2cc(COc3ccccc3)nn2)cc1`, the IC50 in data set [1] was 9.4 µM; in data set [2], more than 50 µg/mL. Moreover, in data set [3], the “Ratio IC50” value is given as more than 12.24.

For the compound `O=[N+]([O-])c1ccc(OCc2cn(-c3ccc(S(=O)(=O)NCCc4ccccc4)cc3)nn2)cc1`, the values for the IC50 in data set [1] and in data set [2] were 2.9 µM and more than 50 µg/mL, respectively. Moreover, the “Ratio IC50” value in data set [3] is listed as more than 35.96.

In the case of `COc1cc2c(cc1OC)CN(S(=O)(=O)c1cccc(-n3cc(COc4ccc5ccc(=O)oc5c4)nn3)c1)CC2`, the figures for the IC50 in data set [1] and in data set [2] were 0.2 µM and more than 50 µg/mL, respectively. In data set [3], the “Ratio IC50” value is recorded as more than 435.09.

`O=c1ccc2ccc(OCc3cn(-c4ccc(S(=O)(=O)NCCc5ccccc5)cc4)nn3)cc2o1`: the values for the IC50 in data set [1] and in data set [2] were more than 12.5 µM and more than 50 µg/mL, respectively.

Regarding `O=c1cc(OCc2cn(-c3ccc(S(=O)(=O)NCCc4ccccc4)cc3)nn2)c2ccccc2o1`, the IC50 was 1.8 µM in data set [1] and more than 50 µg/mL in data set [2]. Besides, the “Ratio IC50” value in data set [3] is more than 55.27.

With `COc1cc2c(cc1OC)CN(S(=O)(=O)c1ccc(-n3cc(COc4ccccc4C(C)=O)nn3)cc1)CC2`, the 50% inhibitory concentration (IC50) in data set [1] is more than 12.5 µM.

Take `O=c1cc(OCc2cn(-c3ccc(S(=O)(=O)N4CCc5ccccc5C4)cc3)nn2)c2ccccc2o1`: the IC50 in data set [1] is more than 12.5 µM.

On to `O=Cc1ccc(OCc2cn(-c3ccc(S(=O)(=O)NCCc4ccccc4)cc3)nn2)cc1`, for which the half-inhibitory concentration (IC50) was 7.9 µM in data set [1] and more than 50 µg/mL in data set [2]. In data set [3], the “Ratio IC50” value is given as more than 13.68.

On to `COc1ccc(CCNS(=O)(=O)c2ccc(-n3cc(-c4ccccc4)nn3)cc2)cc1OC`, for which the results for the IC50 in data set [1] and in data set [2] were 4.6 µM and more than 50 µg/mL, respectively. The “Ratio IC50” value in data set [3] is more than 23.4.

With `COc1cc2c(cc1OC)CN(S(=O)(=O)c1cccc(-n3cc(COc4cc(=O)oc5ccccc45)nn3)c1)CC2`, the values for the IC50 in data set [1] and in data set [2] were 1.8 µM and 86.3 µg/mL (≈ 150 µM), respectively. Moreover, in data set [3], the Ratio IC50 worked out at 48.

Take `Cc1c2ccncc2c(C)c2c1[nH]c1ccccc12` [ELLIPTECINE]: it took 1.94 µg/mL (≈ 7.88 µM) to reach half-maximal inhibition in data set [2] (IC50).

In the case of `O=S(=O)(NCCc1ccccc1)c1ccc(-n2cc(-c3ccccc3)nn2)cc1`, the IC50 in data set [1] is more than 12.5 µM; in data set [2], more than 50 µg/mL.

With `COc1ccc(CCNS(=O)(=O)c2ccc(-n3cc(COc4ccc([N+](=O)[O-])cc4)nn3)cc2)cc1OC`, the half-inhibitory concentration (IC50) is 2.7 µM in data set [1] and more than 50 µg/mL in data set [2]. Besides, in data set [3], the “Ratio IC50” value is given as more than 34.32.

In data set [2], `O=c1ccc2ccc(OCc3cn(-c4cccc(S(=O)(=O)N5CCc6ccccc6C5)c4)nn3)cc2o1` gave an IC50 of 91.5 µg/mL (≈ 178 µM). Also, the solubility entry in data set [4] is listed as “Insoluble”.

For the compound `Cc1ccc(OCc2cn(-c3ccc(S(=O)(=O)NCCc4ccccc4)cc3)nn2)cc1`, the results for the IC50 in data set [1] and in data set [2] were 8 µM and more than 50 µg/mL, respectively. Further, the “Ratio IC50” value in data set [3] was more than 13.93.

On to `COc1cc2c(cc1OC)CN(S(=O)(=O)c1ccc(-n3cc(COc4ccc([N+](=O)[O-])cc4)nn3)cc1)CC2`, for which the IC50 in data set [1] is more than 12.5 µM; in data set [2] it was more than 50 µg/mL.

For `O=c1cc(OCc2cn(-c3cccc(S(=O)(=O)N4CCc5ccccc5C4)c3)nn2)c2ccccc2o1`, the figures for the IC50 in data set [1] and in data set [2] were more than 12.5 µM and more than 50 µg/mL, respectively.

Consider `CC(=O)c1ccccc1OCc1cn(-c2ccc(S(=O)(=O)N3CCc4ccccc4C3)cc2)nn1`, for which the half-inhibitory concentration (IC50) in data set [1] is more than 12.5 µM; in data set [2] it was more than 50 µg/mL.

For `COc1cc2c(cc1OC)CN(S(=O)(=O)c1ccc(-n3cc(COc4cc(C=O)ccc4OC)nn3)cc1)CC2`, the half-maximal inhibitory concentration (IC50) in data set [1] was more than 12.5 µM; in data set [2] it was more than 50 µg/mL.

With `Cc1ccccc1OCc1cn(-c2ccc(S(=O)(=O)NCCc3ccccc3)cc2)nn1`, the IC50 was 3.4 µM in data set [1] and more than 50 µg/mL in data set [2]. Besides, the “Ratio IC50” value in data set [3] was more than 32.79.

In the case of `O=S(=O)(NCCc1ccccc1)c1ccc(-n2cc(COc3ccc4ccccc4c3)nn2)cc1`, the values for the half-maximal inhibitory concentration (IC50) in data set [1] and in data set [2] were 1.3 µM and more than 50 µg/mL, respectively. The “Ratio IC50” value in data set [3] was more than 79.37.
